ChEMBL document CHEMBL3853360, “Combined Interactions with I1-, I2-Imidazoline Binding Sites and α2-Adrenoceptors To Manage Opioid Addiction” (ACS Med Chem Lett, 2016)

Assays:
Nischarin = Nischarin (Rattus norvegicus, UniProt Q4G017); assay: Displacement of [125I]-p-iodoclonidine from I1 receptor imidazoline binding site in Sprague-Dawley rat kidney cell membranes after 30 mins by liquid scintillation counting
Method in brief: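 Radioligand competition binding with pKi determined by displacement. I1 sites: [125I]-p-iodoclonidine on rat kidney membranes. I2 sites: [3H]-2-BFI on rat brain membranes. α2-ARs: [3H]-RX821002 on rat brain membranes.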

[1] = Reduction in morphine dependence expression in CD1 mouse assessed as inhibition of naloxone-precipitated forepaw tremor frequency at 10 mg/kg, ip administered acutely 15 mins prior to naloxone challenge relative to control; assay type: functional, organism-based
[2] = Reduction in morphine dependence expression in CD1 mouse assessed as inhibition of naloxone-precipitated rearing frequency at 5 mg/kg, ip administered acutely 15 mins prior to naloxone challenge relative to control; assay type: functional, organism-based
Mus musculus = assay: Reduction in morphine dependence acquisition in CD1 mouse assessed as inhibition of naloxone-precipitated forepaw tremor frequency at 5 to 10 mg/kg, ip administered 15 mins prior to each morphine challenge relative to control; assay type: functional
Method in brief: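 Mice received i.p. test compound (5 or 10 mg/kg) 15 min before each of repeated morphine injections, with vehicle and morphine-only controls. Withdrawal was then precipitated with naloxone. Jumping frequency and somatic signs (rearing, forepaw tremor, teeth chattering; summed frequency) were scored and compared with the morphine group. Data are mean ± SEM of 6–10 animals.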

[3] = Reduction in morphine dependence expression in CD1 mouse assessed as inhibition of naloxone-precipitated jumping at 10 mg/kg, ip administered acutely 15 mins prior to naloxone challenge relative to control; assay type: functional, organism-based
[4] = Reduction in morphine dependence expression in CD1 mouse assessed as inhibition of naloxone-precipitated teeth chattering frequency at 5 mg/kg, ip administered acutely 15 mins prior to naloxone challenge relative to control; assay type: functional, organism-based

Nischarin, sequence (Q4G017 whole entry): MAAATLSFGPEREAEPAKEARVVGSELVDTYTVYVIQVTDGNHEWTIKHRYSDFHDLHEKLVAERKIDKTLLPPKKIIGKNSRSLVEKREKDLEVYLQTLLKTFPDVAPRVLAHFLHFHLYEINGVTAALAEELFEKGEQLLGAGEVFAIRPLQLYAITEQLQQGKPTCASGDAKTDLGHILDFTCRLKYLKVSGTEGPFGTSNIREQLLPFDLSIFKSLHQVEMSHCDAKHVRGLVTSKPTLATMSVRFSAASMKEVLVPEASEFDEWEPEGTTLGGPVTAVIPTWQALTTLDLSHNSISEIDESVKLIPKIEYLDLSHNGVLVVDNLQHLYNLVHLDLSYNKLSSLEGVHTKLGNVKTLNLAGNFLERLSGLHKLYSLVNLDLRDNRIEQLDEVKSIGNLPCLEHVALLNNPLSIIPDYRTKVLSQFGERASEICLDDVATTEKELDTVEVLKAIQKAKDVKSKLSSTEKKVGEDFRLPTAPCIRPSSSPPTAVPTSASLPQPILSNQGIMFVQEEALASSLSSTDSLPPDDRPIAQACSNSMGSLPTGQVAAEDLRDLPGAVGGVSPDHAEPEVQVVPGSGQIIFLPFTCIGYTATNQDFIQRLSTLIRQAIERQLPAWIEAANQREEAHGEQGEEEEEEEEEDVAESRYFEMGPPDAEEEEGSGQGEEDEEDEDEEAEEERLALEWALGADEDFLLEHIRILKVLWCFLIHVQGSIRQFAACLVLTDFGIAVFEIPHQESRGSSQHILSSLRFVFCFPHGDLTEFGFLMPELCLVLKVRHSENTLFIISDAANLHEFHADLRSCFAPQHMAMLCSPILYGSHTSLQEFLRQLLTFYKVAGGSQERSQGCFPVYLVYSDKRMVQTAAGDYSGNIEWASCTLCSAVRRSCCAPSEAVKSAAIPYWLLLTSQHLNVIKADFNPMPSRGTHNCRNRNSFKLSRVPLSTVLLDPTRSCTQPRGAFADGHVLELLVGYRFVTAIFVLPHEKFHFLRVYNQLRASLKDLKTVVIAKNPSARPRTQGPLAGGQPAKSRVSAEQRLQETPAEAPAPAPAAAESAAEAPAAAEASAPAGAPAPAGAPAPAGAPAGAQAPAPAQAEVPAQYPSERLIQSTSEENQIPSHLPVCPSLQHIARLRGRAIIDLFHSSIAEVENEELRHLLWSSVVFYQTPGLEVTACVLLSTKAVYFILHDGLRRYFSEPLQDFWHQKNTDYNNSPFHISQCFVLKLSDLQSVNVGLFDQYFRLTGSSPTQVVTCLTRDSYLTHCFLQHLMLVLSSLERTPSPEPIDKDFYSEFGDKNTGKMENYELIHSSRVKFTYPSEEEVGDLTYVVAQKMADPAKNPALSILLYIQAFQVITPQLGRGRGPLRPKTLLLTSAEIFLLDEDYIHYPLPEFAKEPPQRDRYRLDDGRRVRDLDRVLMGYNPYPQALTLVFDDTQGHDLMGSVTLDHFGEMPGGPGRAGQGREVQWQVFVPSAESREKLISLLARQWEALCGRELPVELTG

Cc1ccccc1NCC1=NCCN1
Ki (Nischarin): 2 nM | inhibition [1]: 93% | inhibition [2]: 86% | inhibition (INH) (Mus musculus): 80% | inhibition [3]: 98% | inhibition [4]: 86%
